Laboratory results from ChEMBL document CHEMBL4602646, “Design, synthesis and discovery of andrographolide derivatives against Zika virus infection” (Eur J Med Chem, 2020).

Experiments:
[1] = (§1) Cytotoxicity against African green monkey Vero cells assessed as reduction in cell viability incubated for 48 hrs by MTT assay; type: cell-based; details: chlorocebus sabaeus, Vero cells
Summary of the method: (§2)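 MTT viability readout. Cells plated at 1.0 ×10⁴ per well overnight, then exposed to compounds, with 0.1% DMSO vehicle as control: SNB-19 for 24 h, Vero for 48 h. MTT at 0.5 mg/mL final, 4 h at 37 °C; formazan dissolved in DMSO, absorbance at 570 nm. CC₅₀ from % viability versus control; each concentration repeated 3 times independently.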

Zika virus = experiment: Antiviral activity against Zika virus PRVABC-59 infected in human SNB19 cells assessed as reduction in viral titer incubated for 24 hrs by viral titer assay; type: functional, organism-based, SNB-19
Summary of the method: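 SNB-19 glioblastoma cells seeded 1 day ahead and pretreated 1 h with graded compound concentrations (final DMSO 0.1%). Infected with C6/36-derived PRVABC59 at MOI 1; supernatants taken 24 h post-infection. Virus titred by focus-forming unit assay on confluent Vero monolayers: 2 h inoculation, methylcellulose overlay for 48 h, PFA fixation, 4G2 antibody then HRP secondary, DAB–nickel, foci counted. Niclosamide reference included each run.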

[2] = (§3) Cytotoxicity against human SNB19 cells assessed as reduction in cell viability incubated for 24 hrs by MTT assay; type: cell-based, SNB-19; details: SNB19 cells; summary of the method: as §2
Vero = experiment: as §1; type: cell-based; details: chlorocebus sabaeus, vero, 48 h; summary of the method: as §2
[3] = Selectivity index, ratio of CC50 for human SNB19 cells to EC50 for Zika virus PRVABC-59; type: toxicity; details: read-out: Ratio CC50/EC50
Summary of the method: (§4)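 Selectivity index taken as CC₅₀ over EC₅₀. CC₅₀ comes from MTT in Vero (48 h) or SNB-19 (24 h) cells. EC₅₀ comes from the ZIKV PRVABC59 titer-reduction assay in SNB-19 cells (MOI 1, 24 h, focus-forming units on Vero).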

[4] = Selectivity index, ratio of CC50 for African green monkey Vero cells to EC50 for Zika virus PRVABC-59; type: toxicity; details: read-out: Ratio CC50/EC50; summary of the method: as §4
SNB-19 = experiment: as §3; type: cell-based; details: snb-19, 24 h; summary of the method: as §2
[5] = Zika virus, PRVABC-59, SNB-19, 24 h, read-out: EC50

Row | Structure (SMILES) | CC50 at 48 h [1] | EC50 (Zika virus; snb-19) | CC50 at 24 h [2] | CC50 (Vero) | selectivity ratio [3] | selectivity ratio [4] | EC50 (Zika virus; [5]) | CC50 (SNB-19)
1 | C=C1CC[C@H]2[C@@](C)(CCC(=O)[C@@]2(C)COC(C)=O)[C@@H]1C/C=C1/C(=O)OC[C@@H]1Oc1cccc2cccnc12 | 12.8 µM | Not Active | 21.9 µM | – | – | – | – | –
2 | C=C1CC[C@@H]2[C@](C)(CO)[C@H](O)CC[C@@]2(C)[C@@H]1C/C=C1/C(=O)OC[C@@H]1Oc1c(Cl)cc(Cl)c2cccnc12 | – | – | – | > 100 µM | > 7.5 | > 7.5 | 13.3 µM | > 100 µM
3 | C=C1CC[C@@H]2[C@]3(C)COC(C)(C)O[C@@H]3CC[C@@]2(C)[C@@H]1C/C=C1/C(=O)OC[C@H]1Oc1c(Cl)cc(Cl)c2cccnc12 | 58.6 µM | Not Active | 63.5 µM | – | – | – | – | –
4 | C=C1CC[C@@H]2[C@](C)(COC(C)=O)[C@H](O)CC[C@@]2(C)[C@@H]1C/C=C1/C(=O)OC[C@@H]1Oc1c(Cl)cc(Cl)c2cccnc12 | 51.9 µM | Not Active | 39.3 µM | – | – | – | – | –
5 | C=C1CC[C@@H]2[C@](C)(CO)[C@H](O)CC[C@@]2(C)[C@@H]1C/C=C1/C(=O)OC[C@H]1Oc1cccc2ccc(C)nc12 | 61.4 µM | Not Active | > 100 µM | – | – | – | – | –
6 | C=C1CC[C@@H]2[C@](C)(CO)[C@H](O)CC[C@@]2(C)[C@@H]1C/C=C1/C(=O)OC[C@@H]1Oc1cccc2ccc(C)nc12 | – | – | – | 99.8 µM | > 3.9 | 3.9 | 25.8 µM | > 100 µM
7 | C=C1CC[C@@H]2[C@]3(C)COC(C)(C)O[C@@H]3CC[C@@]2(C)[C@@H]1C/C=C1/C(=O)OC[C@@H]1Oc1cccc2cccnc12 | – | – | – | 22 µM | 0.82 | 0.85 | 25.9 µM | 21.1 µM
8 | C=C1CC[C@@H]2[C@]3(C)COC(C)(C)O[C@@H]3CC[C@@]2(C)[C@@H]1C/C=C1/C(=O)OC[C@H]1Oc1cccc2ccc(C)nc12 | – | – | – | 65.3 µM | 4 | 3.9 | 16.6 µM | 66.5 µM
9 | C=C1CC[C@@H]2[C@](C)(COC(C)=O)[C@H](O)CC[C@@]2(C)[C@@H]1C/C=C1/C(=O)OC[C@H]1Oc1c(Cl)cc(Cl)c2cccnc12 | – | – | – | 85 µM | 19.7 | 18.9 | 4.5 µM | 88.7 µM
10 | C=C1CC[C@H]2[C@@](C)(CCC(=O)[C@@]2(C)COC(C)=O)[C@@H]1C/C=C1/C(=O)OC[C@@H]1Oc1cccc2ccc(C)nc12 | 46.7 µM | Not Active | 51.7 µM | – | – | – | – | –
11 | C=C1CC[C@@H]2[C@]3(C)COC(C)(C)O[C@@H]3CC[C@@]2(C)[C@@H]1C/C=C1/C(=O)OC[C@@H]1Oc1c(Cl)cc(Cl)c2cccnc12 | 55.9 µM | Not Active | 39.3 µM | – | – | – | – | –
12 | C=C1CC[C@@H]2[C@](C)(CO)[C@H](O)CC[C@@]2(C)[C@@H]1C/C=C1/C(=O)OC[C@H]1Oc1c(Cl)cc(Cl)c2cccnc12 | – | – | – | – | 10.9 | 7.5 | 7.8 µM | 85.2 µM
13 | C=C1CC[C@@H]2[C@]3(C)COC(C)(C)O[C@@H]3CC[C@@]2(C)[C@@H]1C/C=C1/C(=O)OC[C@H]1Oc1cccnc1[N+](=O)[O-] | 26.2 µM | Not Active | 46.5 µM | – | – | – | – | –
14 | C=C1CC[C@H]2[C@@](C)(CCC(=O)[C@@]2(C)COC(C)=O)[C@@H]1C/C=C1/C(=O)OC[C@@H]1Oc1c(Cl)cc(Cl)c2cccnc12 | – | – | – | 57.4 µM | 2.9 | 2.3 | 24.6 µM | 72 µM
15 | C=C1CC[C@@H]2[C@](C)(COC(C)=O)[C@H](O)CC[C@@]2(C)[C@@H]1C/C=C1/C(=O)OC[C@H]1Oc1cccc2ccc(C)nc12 | 50.6 µM | Not Active | > 100 µM | – | – | – | – | –
16 | C=C1CC[C@@H]2[C@](C)(COC(C)=O)[C@H](O)CC[C@@]2(C)[C@@H]1C/C=C1/C(=O)OC[C@@H]1Oc1cccc2ccc(C)nc12 | 46.5 µM | Not Active | 65.9 µM | – | – | – | – | –
17 | C=C1CC[C@@H]2[C@](C)(COC(C)=O)[C@H](O)CC[C@@]2(C)[C@@H]1C/C=C1/C(=O)OC[C@@H]1Oc1cccc2cccnc12 | 27.5 µM | Not Active | 49.5 µM | – | – | – | – | –
18 | C=C1CC[C@@H]2[C@](C)(CO)[C@H](O)CC[C@@]2(C)[C@@H]1C/C=C1/C(=O)OC[C@H]1Oc1ccnc2ccccc12 | 22.8 µM | – | – | – | 5.5 | 2.1 | 11 µM | 60.1 µM
19 | C=C1CC[C@@H]2[C@](C)(CO)[C@H](O)CC[C@@]2(C)[C@@H]1C/C=C1/C(=O)OC[C@@H]1Oc1ccnc2ccccc12 | 20.7 µM | Not Active | 61.2 µM | – | – | – | – | –
20 | C=C1CC[C@@H]2[C@](C)(CO)[C@H](O)CC[C@@]2(C)[C@@H]1C/C=C1/C(=O)OC[C@@H]1Oc1cccc2cccnc12 | 20.8 µM | – | – | – | 17.5 | 16.1 | 1.3 µM | 22.7 µM
21 | C=C1CC[C@@H]2[C@]3(C)COC(C)(C)O[C@@H]3CC[C@@]2(C)[C@@H]1C/C=C1/C(=O)OC[C@@H]1Oc1cccc2ccc(C)nc12 | – | – | – | 55.9 µM | 9.2 | 6.6 | 8.5 µM | 78.4 µM
22 | C=C1CC[C@H]2[C@@](C)(CCC(=O)[C@@]2(C)COC(C)=O)[C@@H]1C/C=C1/C(=O)OC[C@H]1Oc1cccc2ccc(C)nc12 | 72.4 µM | Not Active | > 100 µM | – | – | – | – | –
23 | C=C1CC[C@@H]2[C@](C)(CO)[C@H](O)CC[C@@]2(C)[C@@H]1C/C=C1/C(=O)OC[C@H]1Oc1cccnc1[N+](=O)[O-] | – | – | – | 37.7 µM | 5.4 | 3 | 12.5 µM | 67.7 µM
24 | C=C1CC[C@H]2[C@@](C)(CCC(=O)[C@@]2(C)COC(C)=O)[C@@H]1C/C=C1/C(=O)OC[C@H]1Oc1c(Cl)cc(Cl)c2cccnc12 | 64.7 µM | Not Active | > 100 µM | – | – | – | – | –
